Data reported in ChEMBL document CHEMBL3600382, “A-ring substituted 17β-arylsulfonamides of 17β-aminoestra-1,3,5(10)-trien-3-ol as highly potent reversible inhibitors of steroid sulfatase” (Bioorg Med Chem, 2015).

Legend:
[1] = system: SK-OV-3; test: Cytotoxicity against human SKOV3 cells; format: functional
[2] = Cytotoxicity against human Hs578T cells; format: functional; conditions: Hs-578T
[3] = system: HL-60(TB); test: Cytotoxicity against human HL-60(TB) cells; format: functional
[4] = system: CCRF-CEM; test: Cytotoxicity against human CCRF-CEM cells; format: functional
[5] = Cytotoxicity against human NCI-ADR-RES cells; format: functional
[6] = system: IGROV-1; test: Cytotoxicity against human IGROV1 cells; format: functional
[7] = Cytotoxicity against human EKVX cells; format: functional
[8] = system: TK-10; test: Cytotoxicity against human TK10 cells; format: functional
[9] = system: UACC-62; test: Cytotoxicity against human UACC62 cells; format: functional
[10] = system: RXF 393; test: Cytotoxicity against human RXF393 cells; format: functional
[11] = system: SK-MEL-2; test: Cytotoxicity against human SK-MEL-2 cells; format: functional
[12] = system: SF-268; test: Cytotoxicity against human SF268 cells; format: functional
[13] = system: MDA-MB-435; test: Cytotoxicity against human MDA-MB-435 cells; format: functional
[14] = system: SF-539; test: Cytotoxicity against human SF539 cells; format: functional
[15] = system: SK-MEL-5; test: Cytotoxicity against human SK-MEL-5 cells; format: functional
[16] = system: LOX IMVI; test: Cytotoxicity against human LOXIMVI cells; format: functional
[17] = system: MDA-MB-231; test: Cytotoxicity against human MDA-MB-231 cells; format: functional
[18] = system: T47D; test: Cytotoxicity against human T47D cells; format: functional
[19] = system: MDA-MB-468; test: Cytotoxicity against human MDA-MB-468 cells; format: functional
[20] = system: COLO 205; test: Cytotoxicity against human COLO205 cells; format: functional
[21] = system: A498; test: Cytotoxicity against human A498 cells; format: functional
[22] = system: BT-549; test: Cytotoxicity against human BT549 cells; format: functional
[23] = system: SN12C; test: Cytotoxicity against human SN12C cells; format: functional
[24] = system: HCC 2998; test: Cytotoxicity against human HCC2998 cells; format: functional
[25] = system: MCF7; test: Cytotoxicity against human MCF7 cells; format: functional
[26] = system: MOLT-4; test: Cytotoxicity against human MOLT4 cells; format: functional
[27] = system: SR; test: Cytotoxicity against human SR cells; format: functional
[28] = system: OVCAR-8; test: Cytotoxicity against human OVCAR8 cells; format: functional
[29] = system: NCI-H226; test: Cytotoxicity against human NCI-H226 cells; format: functional
[30] = system: OVCAR-5; test: Cytotoxicity against human OVCAR5 cells; format: functional
[31] = system: KM12; test: Cytotoxicity against human KM12 cells; format: functional
[32] = system: U-251; test: Cytotoxicity against human U251 cells; format: functional
[33] = system: CAKI-1; test: Cytotoxicity against human Caki1 cells; format: functional
[34] = system: A549; test: Cytotoxicity against human A549 cells; format: functional
[35] = system: NCI-H460; test: Cytotoxicity against human NCI-H460 cells; format: functional
[36] = system: ACHN; test: Cytotoxicity against human ACHN cells; format: functional
[37] = system: HOP-92; test: Cytotoxicity against human HOP92 cells; format: functional
[38] = system: NCI-H23; test: Cytotoxicity against human NCI-H23 cells; format: functional
[39] = system: SNB-75; test: Cytotoxicity against human SNB75 cells; format: functional
[40] = system: M14; test: Cytotoxicity against human M14 cells; format: functional
[41] = system: UACC-257; test: Cytotoxicity against human UACC257 cells; format: functional
[42] = system: OVCAR-3; test: Cytotoxicity against human OVCAR3 cells; format: functional
[43] = system: PC-3; test: Cytotoxicity against human PC3 cells; format: functional
[44] = system: HT-29; test: Cytotoxicity against human HT-29 cells; format: functional
[45] = system: RPMI-8226; test: Cytotoxicity against human RPMI8226 cells; format: functional
[46] = system: SF-295; test: Cytotoxicity against human SF295 cells; format: functional
[47] = system: 786-0; test: Cytotoxicity against human 786-0 cells; format: functional
[48] = system: SW-620; test: Cytotoxicity against human SW620 cells; format: functional
[49] = molecular target: T1, Steryl-sulfatase (Homo sapiens, UniProt P08842); test: Inhibition of STS (unknown origin) using 4-MUS as substrate measured over 10 mins by fluorescence assay
T1 sequence (P08842 whole entry): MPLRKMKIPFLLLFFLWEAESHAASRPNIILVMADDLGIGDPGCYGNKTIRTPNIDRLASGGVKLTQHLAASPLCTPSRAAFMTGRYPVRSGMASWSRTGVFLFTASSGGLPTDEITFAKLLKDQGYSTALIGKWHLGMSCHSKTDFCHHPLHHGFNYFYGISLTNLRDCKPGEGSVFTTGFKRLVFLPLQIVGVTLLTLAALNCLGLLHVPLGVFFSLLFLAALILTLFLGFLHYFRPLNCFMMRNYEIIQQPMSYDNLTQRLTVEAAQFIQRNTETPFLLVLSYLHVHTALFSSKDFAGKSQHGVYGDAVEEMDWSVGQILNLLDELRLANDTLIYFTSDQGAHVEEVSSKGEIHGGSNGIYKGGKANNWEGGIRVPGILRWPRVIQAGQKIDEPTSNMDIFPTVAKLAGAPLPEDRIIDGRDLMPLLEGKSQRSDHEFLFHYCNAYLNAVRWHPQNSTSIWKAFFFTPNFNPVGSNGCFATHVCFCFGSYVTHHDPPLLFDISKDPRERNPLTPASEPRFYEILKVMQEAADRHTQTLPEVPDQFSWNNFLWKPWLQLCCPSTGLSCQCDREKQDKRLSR
In short: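 Purified STS (10 nM final) in 0.1 M Tris-HCl pH 7.0 containing Triton X-100, 4-MUS 200 µM final, and inhibitor at eleven concentrations (5 nM–5 µM). Ex 360/em 460 fluorescence read over 10 min at 24 °C, in quadruplicate, with no-enzyme controls. Vi/V0 from initial rates fit to a slope-factor equation. For tight binders, Ki app is the y-intercept of IC50 vs [E] (10–80 nM).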

C[C@]12CC[C@@H]3c4ccc(O)cc4CC[C@H]3[C@@H]1CC[C@@H]2NS(=O)(=O)c1cccc(Br)c1
GI50 [1]: 1000 nM | GI50 [2]: 4 µM | GI50 [3]: 1000 nM | GI50 [4]: 1000 nM | GI50 [5]: 1000 nM | GI50 [6]: 1000 nM | GI50 [7]: 1000 nM | GI50 [8]: 1000 nM | GI50 [9]: 1000 nM | GI50 [10]: 1000 nM | GI50 [11]: 1000 nM | GI50 [12]: 1000 nM | GI50 [13]: 1000 nM | GI50 [14]: 1000 nM | GI50 [15]: 1000 nM | GI50 [16]: 1000 nM | GI50 [17]: 3900 nM | GI50 [18]: 5 µM | GI50 [19]: 2400 nM | GI50 [20]: 1000 nM | GI50 [21]: 1000 nM | GI50 [22]: 3100 nM | GI50 [23]: 1000 nM | GI50 [24]: 1000 nM | GI50 [25]: 3700 nM | GI50 [26]: 1000 nM | GI50 [27]: 1000 nM | GI50 [28]: 1000 nM | GI50 [29]: 1000 nM | GI50 [30]: 1000 nM | GI50 [31]: 1000 nM | GI50 [32]: 1000 nM | GI50 [33]: 1000 nM | GI50 [34]: 1000 nM | GI50 [35]: 1000 nM | GI50 [36]: 1000 nM | GI50 [37]: 1000 nM | GI50 [38]: 1000 nM | GI50 [39]: 1000 nM | GI50 [40]: 1000 nM | GI50 [41]: 1000 nM | GI50 [42]: 1000 nM | GI50 [43]: 1000 nM | GI50 [44]: 1000 nM | GI50 [45]: 1000 nM | GI50 [46]: 1000 nM | GI50 [47]: 1000 nM | GI50 [48]: 1000 nM

CC(C)(C)c1ccc(S(=O)(=O)N[C@H]2CC[C@H]3[C@@H]4CCc5cc(O)c([N+](=O)[O-])cc5[C@H]4CC[C@]23C)cc1
IC50 [49]: 81 nM

C[C@]12CC[C@@H]3c4ccc(O)c(Br)c4CC[C@H]3[C@@H]1CC[C@@H]2NS(=O)(=O)c1cccc(C(F)(F)F)c1
IC50 [49]: 49 nM

C[C@]12CC[C@@H]3c4ccc(O)c([N+](=O)[O-])c4CC[C@H]3[C@@H]1CC[C@@H]2NS(=O)(=O)c1cccc(C(F)(F)F)c1
GI50 [1]: 1000 nM | GI50 [2]: 2.2 µM | GI50 [3]: 1000 nM | IC50 [49]: 11 nM | GI50 [4]: 1000 nM | GI50 [5]: 1000 nM | GI50 [6]: 1000 nM | GI50 [7]: 1000 nM | GI50 [8]: 1000 nM | GI50 [9]: 1000 nM | GI50 [10]: 1000 nM | GI50 [11]: 1000 nM | GI50 [12]: 1000 nM | GI50 [13]: 1000 nM | GI50 [14]: 1000 nM | GI50 [15]: 1000 nM | GI50 [16]: 1000 nM | GI50 [17]: 1900 nM | GI50 [18]: 1.8 µM | GI50 [19]: 2700 nM | GI50 [20]: 1000 nM | GI50 [21]: 1000 nM | GI50 [22]: 1900 nM | GI50 [23]: 1000 nM | GI50 [24]: 1000 nM | GI50 [25]: 1800 nM | GI50 [26]: 1000 nM | GI50 [27]: 1000 nM | GI50 [28]: 1000 nM | GI50 [29]: 1000 nM | GI50 [30]: 1000 nM | GI50 [31]: 1000 nM | GI50 [32]: 1000 nM | GI50 [33]: 1000 nM | GI50 [34]: 1000 nM | GI50 [35]: 1000 nM | GI50 [36]: 1000 nM | GI50 [37]: 1000 nM | GI50 [38]: 1000 nM | GI50 [39]: 1000 nM | GI50 [40]: 1000 nM | GI50 [41]: 1000 nM | GI50 [42]: 1000 nM | GI50 [43]: 1000 nM | GI50 [44]: 1000 nM | GI50 [45]: 1000 nM | GI50 [46]: 1000 nM | GI50 [47]: 1000 nM | GI50 [48]: 1000 nM

C[C@]12CC[C@@H]3c4cc(Br)c(O)cc4CC[C@H]3[C@@H]1CC[C@@H]2NS(=O)(=O)c1cccc(C(F)(F)F)c1
IC50 [49]: 95 nM

C[C@]12CC[C@@H]3c4cc([N+](=O)[O-])c(O)cc4CC[C@H]3[C@@H]1CC[C@@H]2NS(=O)(=O)c1cccc(Br)c1
IC50 [49]: 50 nM

C[C@]12CC[C@@H]3c4ccc(O)cc4CC[C@H]3[C@@H]1CC[C@@H]2NS(=O)(=O)c1cccc(C(F)(F)F)c1
GI50 [1]: 1000 nM | GI50 [2]: 3.2 µM | GI50 [3]: 1000 nM | GI50 [4]: 1000 nM | GI50 [5]: 1000 nM | GI50 [6]: 1000 nM | GI50 [7]: 1000 nM | GI50 [8]: 1000 nM | GI50 [9]: 1000 nM | GI50 [10]: 1000 nM | GI50 [11]: 1000 nM | GI50 [12]: 1000 nM | GI50 [13]: 1000 nM | GI50 [14]: 1000 nM | GI50 [15]: 1000 nM | GI50 [16]: 1000 nM | GI50 [17]: 2400 nM | GI50 [18]: 3.7 µM | GI50 [19]: 4100 nM | GI50 [20]: 1000 nM | GI50 [21]: 1000 nM | GI50 [22]: 2700 nM | GI50 [23]: 1000 nM | GI50 [24]: 1000 nM | GI50 [25]: 2700 nM | GI50 [26]: 1000 nM | GI50 [27]: 1000 nM | GI50 [28]: 1000 nM | GI50 [29]: 1000 nM | GI50 [30]: 1000 nM | GI50 [31]: 1000 nM | GI50 [32]: 1000 nM | GI50 [33]: 1000 nM | GI50 [34]: 1000 nM | GI50 [35]: 1000 nM | GI50 [36]: 1000 nM | GI50 [37]: 1000 nM | GI50 [38]: 1000 nM | GI50 [39]: 1000 nM | GI50 [40]: 1000 nM | GI50 [41]: 1000 nM | GI50 [42]: 1000 nM | GI50 [43]: 1000 nM | GI50 [44]: 1000 nM | GI50 [45]: 1000 nM | GI50 [46]: 1000 nM | GI50 [47]: 1000 nM | GI50 [48]: 1000 nM

CC(C)(C)c1ccc(S(=O)(=O)N[C@H]2CC[C@H]3[C@@H]4CCc5c(ccc(O)c5[N+](=O)[O-])[C@H]4CC[C@]23C)cc1
IC50 [49]: 8 nM

C[C@]12CC[C@@H]3c4cc([N+](=O)[O-])c(O)cc4CC[C@H]3[C@@H]1CC[C@@H]2NS(=O)(=O)c1cccc(C(F)(F)F)c1
IC50 [49]: 67 nM

C[C@]12CC[C@@H]3c4cc([N+](=O)[O-])c(O)cc4CC[C@H]3[C@@H]1CC[C@@H]2NS(=O)(=O)c1ccc(-c2ccccc2)cc1
IC50 [49]: 33 nM
